Experimental data reported in ChEMBL document CHEMBL4130342, “New semi-synthetic analogs of oleuropein show improved anticancer activity in vitro and in vivo” (Eur J Med Chem, 2017).

Key:
PBMC [1] = test: Induction of apoptosis in human PBMC assessed as early apoptotic cells at 400 ug/ml after 24 hrs by propidium iodide staining-based flow cytometric method (reference value: 0.1%); type: cell-based
B16-F1 [2] = test: Induction of apoptosis in mouse B16-F1 cells assessed as necrotic cells at 283.90 uM after 48 hrs by propidium iodide staining-based flow cytometric method (reference value: 1%); type: functional
K562 = test: Antiproliferative activity against human K562 cells after 72 hrs by MTT reduction assay; type: functional, cell-based; conditions: K562, 72 h
Summary of the method: (§1)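 MTT reduction assay; adherent lines left to adhere overnight, suspension lines (HL-60, K562) seeded on the day. […] Incubation was 72 h at 37°C, with MTT added for the last 4 h. OD read at 545 nm (reference 690 nm). IC50 from 100(A0-A)/A0=50; means ± SD of 3 independent experiments.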

PBMC [3] = test: Induction of apoptosis in human PBMC assessed as late apoptotic cells at 600 ug/ml after 24 hrs by propidium iodide staining-based flow cytometric method (reference value: 0.6%); type: cell-based
B16-F1 [4] = test: Antitumor activity against mouse B16-F1 cells allografted in C57BL/6 mouse assessed as tumor volume at 300 ug, ip administered every other day up to day 29 measured on day 29 post last dose (reference value: 2.83 cm'3); type: functional
Summary of the method: (§2)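 Male C57BL/6 mice, 6-8 weeks old, received 10^5 B16.F1 cells sc in the right flank on day 0. From day 11 (palpable tumors), 5 mice/group were randomized and given ip doses in 200 µL PBS every other day, 8 doses in total, up to day 29. Control group received PBS. Tumors were measured by caliper every two days; volume = 1/2(length × width²).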

PBMC [5] = test: Induction of apoptosis in human PBMC assessed as late apoptotic cells at 300 ug/ml after 24 hrs by propidium iodide staining-based flow cytometric method (reference value: 0.6%); type: cell-based
PBMC [6] = test: Induction of apoptosis in human PBMC assessed as early apoptotic cells at 300 ug/ml after 24 hrs by propidium iodide staining-based flow cytometric method (reference value: 0.1%); type: cell-based
HL-60 = test: Antiproliferative activity against human HL60 cells after 72 hrs by MTT reduction assay; type: functional, cell-based; conditions: HL-60, 72 h; summary of the method: as §1
PBMC [7] = test: Induction of apoptosis in human PBMC assessed as early apoptotic cells at 600 ug/ml after 24 hrs by propidium iodide staining-based flow cytometric method (reference value: 0.1%); type: cell-based
Mus musculus [8] = test: (§3) In vivo induction of tumor-reactive immune response in C57BL/6 mouse allografted with mouse B16-F1 cells assessed as splenocyte-mediated syngeneic mouse B16-F1 cell lysis at 600 ug, ip administered every other day up to day 29 measured on day 29 post last dose by flow cytometric method (reference value: 3.3 to 3.9); type: functional
Summary of the method: (§4)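 Male C57BL/6 mice (6-8 wk) were injected sc in the right flank with 10⁵ B16.F1 cells in PBS on day 0. From day 11, when tumors were palpable, they received ip doses in 200 µL PBS every other day (8 doses; 5 mice/group). On day 29, splenocytes were co-cultured unstimulated with targets at E:T 100:1 for 6 h at 37°C. CD107a/b MFI was read by flow cytometry, 2 mice/group tested individually.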

PBMC [9] = test: Induction of apoptosis in human PBMC assessed as necrotic cells at 150 ug/ml after 24 hrs by propidium iodide staining-based flow cytometric method (reference value: 1%); type: cell-based
HCT-116 = test: Antiproliferative activity against human HCT116 cells after 72 hrs by MTT reduction assay; type: functional, cell-based; conditions: HCT-116, 72 h
Summary of the method: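 MTT reduction assay; adherent lines left to adhere overnight, suspension lines (HL-60, K562) seeded on the day. Incubation was 72 h at 37°C, with MTT added for the last 4 h.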

[10] = Antiproliferative activity against human FM3 cells after 72 hrs by MTT reduction assay; type: functional, cell-based; summary of the method: as §1
B16-F1 [11] = test: Induction of apoptosis in mouse B16-F1 cells assessed as early apoptotic cells at 283.90 uM after 72 hrs by propidium iodide staining-based flow cytometric method (reference value: 0.4%); type: functional
Mus musculus [12] = test: (§5) In vivo induction of tumor-reactive immune response in C57BL/6 mouse allografted with mouse B16-F1 cells assessed as splenocyte-mediated NK-sensitive mouse YAC-1 cell lysis at 600 ug, ip administered every other day up to day 29 measured on day 29 post last dose by flow cytometric method (reference value: 1.2 to 1.7); type: functional; summary of the method: as §4
B16-F1 [13] = test: Induction of apoptosis in mouse B16-F1 cells assessed as necrotic cells at 283.90 uM after 72 hrs by propidium iodide staining-based flow cytometric method (reference value: 2.5%); type: functional
PBMC [14] = test: Induction of apoptosis in human PBMC assessed as necrotic cells at 400 ug/ml after 24 hrs by propidium iodide staining-based flow cytometric method (reference value: 1%); type: cell-based
B16-F1 [15] = test: Induction of apoptosis in mouse B16-F1 cells assessed as late apoptotic cells at 283.90 uM after 48 hrs by propidium iodide staining-based flow cytometric method (reference value: 0.5%); type: functional
HeLa = test: Antiproliferative activity against human HeLa cells after 72 hrs by MTT reduction assay; type: functional, cell-based; summary of the method: as §1
B16-F1 [16] = test: Antitumor activity against mouse B16-F1 cells allografted in C57BL/6 mouse assessed as tumor volume at 600 ug, ip administered every other day up to day 29 measured on day 29 post last dose (reference value: 2.83 cm'3); type: functional; summary of the method: as §2
Mus musculus [17] = test: as §3, with “300” for “600”; type: functional; summary of the method: as §4
Mus musculus [18] = test: as §5, with “splenocyte-mediated” for “splenocyte-mediated NK-sensitive”, “WEHI 164” for “YAC-1”, “1.6)” for “1.7)”; type: functional; summary of the method: as §4
PBMC [19] = test: Induction of apoptosis in human PBMC assessed as necrotic cells at 300 ug/ml after 24 hrs by propidium iodide staining-based flow cytometric method (reference value: 1%); type: cell-based
B16-F1 [20] = test: Induction of apoptosis in mouse B16-F1 cells assessed as late apoptotic cells at 283.90 uM after 24 hrs by propidium iodide staining-based flow cytometric method (reference value: 0.9%); type: functional
Mus musculus [21] = test: as §5, with “splenocyte-mediated” for “splenocyte-mediated NK-sensitive”, “WEHI 164” for “YAC-1”, “300” for “600”, “1.6)” for “1.7)”; type: functional; summary of the method: as §4
PBMC [22] = test: Induction of apoptosis in human PBMC assessed as late apoptotic cells at 400 ug/ml after 24 hrs by propidium iodide staining-based flow cytometric method (reference value: 0.6%); type: cell-based
B16-F1 [23] = test: Antitumor activity against mouse B16-F1 cells allografted in ip dosed C57BL/6 mouse assessed as tumor growth inhibition administered every other day up to day 29 measured on day 29 post last dose; type: functional, organism-based; summary of the method: as §2
PBMC [24] = test: Induction of apoptosis in human PBMC assessed as late apoptotic cells at 500 ug/ml after 24 hrs by propidium iodide staining-based flow cytometric method (reference value: 0.6%); type: cell-based
PBMC [25] = test: Induction of apoptosis in human PBMC assessed as late apoptotic cells at 150 ug/ml after 24 hrs by propidium iodide staining-based flow cytometric method (reference value: 0.6%); type: cell-based
PBMC [26] = test: Induction of apoptosis in human PBMC assessed as early apoptotic cells at 500 ug/ml after 24 hrs by propidium iodide staining-based flow cytometric method (reference value: 0.1%); type: cell-based

Work on `C/C=C1/[C@H](O[C@@H]2O[C@H](CO)[C@@H](O)[C@H](O)[C@H]2O)OC=C(C(=O)OC)[C@H]1CC(=O)OCCc1ccc(O)c(O)c1` [OLEUROPEIN] yielded an Activity (PBMC [1]) of 1.6%, an Activity (B16-F1 [2]) of 4.2% and an IC50 (K562) of 64.7 µM. For the same molecule, the Activity (PBMC [3]) was 12.4%, the Activity (B16-F1 [4]) was 2.41 cm3 and the Activity (PBMC [5]) was 1.9%. For the same molecule, the Activity (PBMC [6]) was 1.2%, the IC50 (HL-60) was 54.3 µM and the Activity (PBMC [7]) was 6.5%. The Flu intensity (Mus musculus [8]) was 6.6 - 7.5, the Activity (PBMC [9]) was 2.5% and the IC50 (HCT-116) was 182 to 185 µM. For the same molecule, the IC50 [10] was 269 to 275 µM, the Activity (B16-F1 [11]) was 22.5% and the Flu intensity (Mus musculus [12]) was 2.9 - 3.3. For the same molecule, the Activity (B16-F1 [13]) was 21.8%, the Activity (PBMC [14]) was 4.3% and the Activity (B16-F1 [15]) was 9.8%. For the same molecule, the IC50 (HeLa) was 265 to 276 µM, the Activity (B16-F1 [16]) was 2.33 cm3 and the Flu intensity (Mus musculus [17]) was 3.2 - 3.9. The Flu intensity (Mus musculus [18]) was 2.5 - 2.7, the Activity (PBMC [19]) was 3.9% and the Activity (B16-F1 [20]) was 6.9%. For the same molecule, the Flu intensity (Mus musculus [21]) was 1.1 - 1.3, the Activity (PBMC [22]) was 3% and the TGI (B16-F1 [23]) was “Dose-dependent effect”. For the same molecule, the Activity (PBMC [24]) was 6.3%, the Activity (PBMC [25]) was 1.5% and the Activity (PBMC [26]) was 3.1%.
